Calls of active or inactive are those of the source. The rule behind the calls is not given here.
Columns and labels:
[1] = target: T1, Retinoic acid receptor RXR-alpha (Homo sapiens) (UniProt P19793); assay: Antagonist activity at Gal4-fused human RXRalpha LBD (unknown origin) assessed as inhibition of 9-cis-retinoic acid-induced transactivation at 1 to 50 uM after 18 hrs by cell-based dual luciferase reporter gene assay
T1 sequence (whole entry): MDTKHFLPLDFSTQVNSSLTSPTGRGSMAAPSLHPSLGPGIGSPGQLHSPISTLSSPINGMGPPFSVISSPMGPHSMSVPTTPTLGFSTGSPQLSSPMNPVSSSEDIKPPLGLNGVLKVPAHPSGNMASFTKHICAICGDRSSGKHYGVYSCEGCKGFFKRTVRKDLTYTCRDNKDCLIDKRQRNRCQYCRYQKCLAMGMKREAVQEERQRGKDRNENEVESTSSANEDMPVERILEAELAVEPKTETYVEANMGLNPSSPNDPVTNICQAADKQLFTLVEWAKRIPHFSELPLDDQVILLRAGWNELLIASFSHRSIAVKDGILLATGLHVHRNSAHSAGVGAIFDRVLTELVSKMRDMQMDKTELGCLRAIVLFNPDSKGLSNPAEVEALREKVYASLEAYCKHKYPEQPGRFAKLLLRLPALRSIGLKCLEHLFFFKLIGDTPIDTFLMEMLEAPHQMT
How it was run: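 Cells transfected with Gal4 reporter plus Gal4-RXRα/LBD plasmids for 24 h, then treated with compounds at 1, 10 and 50 µM in the presence of 9-cis-RA for 18 h. Firefly luciferase read from lysates, normalized to Renilla. A compound counted as antagonist when inhibition was dose-dependent.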

MDA-MB-231 = assay: Growth inhibition of human MDA-MB-231 cells after 48 hrs by MTT assay; format: functional, cell-based; settings: MDA-MB-231, 48 h
How it was run: (§1)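 MDA-MB-231 grown in DMEM, MCF-7 in MEM, each with 10% FBS, 37 °C, 5% CO2. Confluent cells exposed to compound, 0.195–100 μM, for 48 h. Then 2 mg/mL MTT for 4 h at 37 °C, formazan dissolved in DMSO, absorbance read at 490 nm. IC50 values are the mean of three independent experiments.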

MCF7 [2] = assay: Growth inhibition of human MCF7 cells after 48 hrs by MTT assay; format: functional, cell-based; settings: MCF7, 48 h; how it was run: as §1
[3] = target: T2, Retinoic acid receptor RXR-alpha (Homo sapiens, UniProt P19793); assay: Inhibition of 9-cis-retinoic acid competition binding to RXRalpha LBD (unknown origin) by fluorescence quenching method
T2 sequence (P19793 whole entry): T1 sequence (whole entry)

MCF7 [4] = assay: Induction of apoptosis in human MCF7 cells assessed as increase in PARP cleavage at 30 uM after 12 hrs in presence of siRNA by Immunoblotting analysis; format: functional, cell-based
How it was run: (§2)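 Cells transfected (Lipofectamine 2000) with control or RXRα siRNA for 48 h. HeLa (MEM, 10% FBS) then given compound at 20 μM for 8 h; MCF-7 (MEM, 10% FBS) given 30 μM for 12 h. Lysates run on 10% SDS-PAGE, transferred to nitrocellulose, probed for PARP cleavage and detected by ECL.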

HeLa = assay: Induction of apoptosis in human HeLa cells assessed as increase in PARP cleavage at 20 uM after 8 hrs in presence of RXRalpha siRNA by Immunoblotting analysis; format: functional, cell-based; how it was run: as §2
[5] = target: T1, Retinoic acid receptor RXR-alpha (Homo sapiens); assay: Inhibition of RXRalpha in human HeLa cells assessed as increase in PARP cleavage at 15 uM after 8 hrs in presence of TNFalpha by Immunoblotting analysis; format: cell-based
How it was run: (§3)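 Cells kept in medium with 0% FBS and treated with compound together with TNF-α (20 ng/mL). Exposure was 8 h for HeLa and 12 h for MCF-7. PARP cleavage read by immunoblot: 10% SDS-PAGE, nitrocellulose, blocking in 5% milk/TBST, HRP secondary antibody, ECL.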

[6] = target: T1, Retinoic acid receptor RXR-alpha (Homo sapiens); assay: Inhibition of RXRalpha in human MCF7 cells assessed as increase in PARP cleavage at 30 uM after 12 hrs in presence of TNFalpha by Immunoblotting analysis; format: cell-based; how it was run: as §3
[7] = target: T1, Retinoic acid receptor RXR-alpha (Homo sapiens); assay: Inhibition of RXRalpha in human HeLa cells assessed as increase in PARP cleavage after 8 hrs by Immunoblotting analysis; format: cell-based
How it was run: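 HeLa cells in medium with 0% FBS treated with compounds, with or without TNF-α (20 ng/mL), for 8 h. PARP cleavage detected by immunoblot: 10% SDS-PAGE, nitrocellulose, 5% milk/TBST block, ECL detection. For the RXRα-dependence check, cells first got control or RXRα siRNA for 48 h, then compounds at 20 µM for 8 h.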

[8] = target: T1, Retinoic acid receptor RXR-alpha (Homo sapiens); assay: Inhibition of RXRalpha in human MCF7 cells assessed as increase in PARP cleavage after 12 hrs by Immunoblotting analysis; format: cell-based
How it was run: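 MCF-7 cells in medium with 0% FBS treated with compounds, with or without TNF-α (20 ng/mL), for 12 h. PARP cleavage read by immunoblot (10% SDS-PAGE, ECL). For the RXRα-dependence check, cells got control or RXRα siRNA for 48 h, then compounds at 30 µM for 12 h.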

Structure (SMILES) | Activity [1] | IC50 (MDA-MB-231) [µM] | IC50 (MCF7 [2]) [µM] | further results
CC1=C(Cc2nnn[nH]2)c2ccccc2/C1=C\c1cccc(C(F)(F)F)c1 | Active | – | – | –
CC(C)c1ccc(/C=C2\C=C(CCc3nnn[nH]3)c3ccccc32)cc1 | – | 15.6 | 41.8 | –
COc1ccc(/C=C2/C(C)=C(CCc3nnn[nH]3)c3ccccc32)cc1 | Active | – | – | –
CC1=C(CCc2nnn[nH]2)c2ccccc2/C1=C\c1ccc(Cl)cc1 | – | 15.2 | 56.3 | –
CSc1ccc(/C=C2/C(C)=C(CCc3nnn[nH]3)c3ccccc32)cc1 | Active | – | – | –
CC1=C(CCc2nnn[nH]2)c2ccccc2/C1=C\c1cccc(C(F)(F)F)c1 | – | 15.6 | 28.8 | –
CSc1ccc(/C=C2/C(C)=C(Cc3nnn[nH]3)c3ccccc32)cc1 | Active | – | – | –
CC1=C(CCc2nnn[nH]2)c2ccccc2/C1=C\c1ccccc1C(F)(F)F | Active | – | – | –
CC(C)c1ccc(/C=C2/C=C(CC(=O)NO)c3cc(F)ccc32)cc1 | – | 5 | 20.8 | Kd [3]: 1.13 µM; Activity (MCF7 [4]): inactive; Activity (HeLa): inactive; inhibition [5]: Active; inhibition [6]: Active
CC1=C(Cc2nnn[nH]2)c2ccccc2/C1=C\c1ccc(C(C)C)cc1 | – | 8.48 | 27.6 | –
CC1=C(CCc2nnn[nH]2)c2ccccc2/C1=C\c1cccc2ccccc12 | Active | – | – | inhibition [7]: Dose-dependent effect; inhibition [8]: Dose-dependent effect
CC1=C(Cc2nnn[nH]2)c2ccccc2/C1=C\c1ccc(C(C)(C)C)cc1 | – | 14.3 | 38.4 | –
CC1=C(CCc2nnn[nH]2)c2ccccc2/C1=C\c1ccccc1Cl | Active | – | – | –
CC(C)c1ccc(/C=C2\C=C(Cc3nnn[nH]3)c3ccccc32)cc1 | Active | – | – | –
CC1=C(CCc2nnn[nH]2)c2ccccc2/C1=C\c1cccc(Cl)c1 | – | 24.7 | 45.6 | –
CC1=C(CCc2nnn[nH]2)c2ccccc2/C1=C\c1ccc(C(F)(F)F)cc1 | – | 22.1 | 39.4 | –
CC1=C(Cc2nnn[nH]2)c2ccccc2/C1=C\c1ccc(OC(F)(F)F)cc1 | Active | – | – | –
CC1=C(Cc2noc(=O)[nH]2)c2ccccc2/C1=C\c1ccc(C(C)C)cc1 | – | 9.04 | 23.8 | –
CC1=C(CCc2nnn[nH]2)c2ccccc2/C1=C\c1ccc(C(C)C)cc1 | – | 12.3 | 27 | –
CC1=C(CC(=O)O)c2cc(F)ccc2/C1=C\c1ccc(C(C)C)cc1 | – | – | – | Kd [3]: 2.38 µM
CC1=C(CCc2nnn[nH]2)c2ccccc2/C1=C\c1ccc(C(C)(C)C)cc1 | – | 12.5 | 31.1 | –
COc1ccc(/C=C2\C=C(Cc3nnn[nH]3)c3ccccc32)cc1 | Active | – | – | –
COc1ccc(/C=C2/C(C)=C(Cc3nnn[nH]3)c3ccccc32)cc1 | – | 25.7 | 104 | –
CC1=C(CCc2nnn[nH]2)c2ccccc2/C1=C\c1ccc(OC(F)(F)F)cc1 | – | 8.9 | 17.3 | Kd [3]: 1.59 µM; Activity (MCF7 [4]): inactive; Activity (HeLa): inactive; inhibition [7]: Dose-dependent effect; inhibition [8]: Dose-dependent effect; inhibition [5]: Active; inhibition [6]: Active
CC1=C(Cc2nnn[nH]2)c2ccccc2/C1=C\c1cccs1 | – | 53.3 | 124 | –
CC1=C(Cc2nnn[nH]2)c2ccccc2/C1=C\c1ccc(C(F)(F)F)cc1 | Active | – | – | –
CC1=C(Cc2nnn[nH]2)c2ccccc2/C1=C\c1ccccc1C(F)(F)F | – | 40.8 | 62.3 | –
